Screening results as filed in PubChem.
Most compounds without a hit are left out; they make up all but 2.3% or so of the library.
MEKK2mut PB1 HTS: signal of MEK5 binding to mutant human MEKK2 PB1 domain. percent response, % at 10 µM. actives 0.35% (n = 290,000). bead flow cytometry, Alexa488-MEK5 binding to MEKK2 mutant; in the data active = percent response above about 24%, passing the limit was not always enough
MEKK3 PB1 HTS: MEKK3-MEK5 PB1 interaction, increase or decrease; Q99759; bead-based flow cytometry, Alexa488-MEK5 binding to MEKK3; actives lie on both sides; 0 = blocked by unlabeled MEK5, 100 = vehicle; binding response (% of control), % at 10 µM; actives 1.4% (n = 290,000); AID 1529;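 active = binding response more than 3 SD above or below the average of its plate-row segment, actives on both sides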;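 note: Alexa488 bead fluorescence after subtracting the streptavidin-only scavenger bead signal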
Target sequence (Q99759 whole entry, looked up): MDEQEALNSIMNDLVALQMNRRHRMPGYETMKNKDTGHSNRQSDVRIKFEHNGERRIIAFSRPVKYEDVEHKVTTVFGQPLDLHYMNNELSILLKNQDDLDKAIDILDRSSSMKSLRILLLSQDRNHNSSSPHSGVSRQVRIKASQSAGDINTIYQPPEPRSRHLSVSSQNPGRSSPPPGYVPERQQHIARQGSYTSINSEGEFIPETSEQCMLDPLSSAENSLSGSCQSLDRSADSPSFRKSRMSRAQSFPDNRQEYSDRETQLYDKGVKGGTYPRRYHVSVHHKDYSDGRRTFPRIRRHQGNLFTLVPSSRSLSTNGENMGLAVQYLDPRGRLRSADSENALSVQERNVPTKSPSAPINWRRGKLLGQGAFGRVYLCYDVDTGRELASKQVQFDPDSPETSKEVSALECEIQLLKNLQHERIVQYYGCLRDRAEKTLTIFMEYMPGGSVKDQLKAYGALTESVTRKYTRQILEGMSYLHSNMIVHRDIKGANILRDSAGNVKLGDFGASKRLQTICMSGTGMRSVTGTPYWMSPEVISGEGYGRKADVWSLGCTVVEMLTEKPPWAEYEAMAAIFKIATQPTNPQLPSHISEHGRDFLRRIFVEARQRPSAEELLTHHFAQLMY
Arrestin-AP2 inh: human beta-arrestin and AP2 interaction inhibition | FITC-arrestin peptide / GST-AP2 beads, flow cytometry; AP2 beta2 appendage carries R879A mutation | inhibition, % at 10 µM | actives 0.31% (n = 340,000);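 active = inhibition above a set limit, near 3 SD of compounds lacking own fluorescence, cut at about 54% in these data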
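System: GST-tagged AP2 beta2-adaptin appendage (R879A) on 4 µm glutathione beads / Reagent: FITC-arrestin peptide, 50 nM / Detection: HyperCyt-sampled flow cytometry, FL1 channel, ex 488/em 535 nm / Timing: 12 min plus 1 h, RT / Buffer or medium: PBS plus Tween 20 (0.05%) and BSA (0.1%)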
MEKK2wt PB1 HTS: raises or lowers MEK5 binding to wildtype human MEKK2 PB1 domain | AID 1531 | Q9Y2U5 | bead flow cytometry, Alexa488-MEK5 binding to MEKK2 WT; actives lie on both sides | binding response (% of control), % at 10 µM | actives 1.1% (n = 290,000); in the data active = binding response below about 67% or above about 130%
MEKK2wt confirm: raises or lowers MEK5 binding to wildtype human MEKK2, retest. AID 1892. actives 2.4% (n = 5,900). binding response (% of control), % at 10 µM. shares compounds with MEKK3 PB1 HTS. bead flow cytometry, Alexa488-MEK5 binding to MEKK2 WT; actives lie on both sides; in the data active = binding response below about 16% or above about 210%; inactive = in between
MEKK2mut-MEK5: signal of MEK5 binding to mutant human MEKK2, retest; actives 2% (n = 5,900); shares compounds with MEKK3 PB1 HTS; bead flow cytometry, Alexa488-MEK5 binding to MEKK2 mutant; AID 1893; percent response, % at 10 µM; in the data active = percent response mostly above about 71%, no sharp cut-off; inactive = mostly below about 38%;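 note: higher means compound restores mutant binding toward wildtype level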
MEKK3-MEK5 inh: MEKK3-MEK5 PB1 inhibition, single concentration confirmation. actives 1.8% (n = 5,900). AID 1894. shares compounds with MEKK3 PB1 HTS. binding response (% of control), % at 10 µM. bead flow cytometry, Alexa488-MEK5 binding to MEKK3; active compounds read low;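 active = binding response below 72% of control, or above a set upper limit, though filed actives all read lower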;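 note: lower values mean stronger disruption of MEK5 binding to MEKK3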
Large screens that a line does not name were inactive (follow-up assays come after a bar, where shown); ! = repeats disagree; [ ] = dose if it differs, or a comment.

Cc1ccc(NC(=S)N(Cc2ccc(Cl)cc2)Cc2ccc(C(=O)O)cc2)cc1Cl	none
CCN(CC)S(=O)(=O)c1ccc2c(c1)c(=O)c(C(=O)NCc1ccco1)cn2C	MEKK3 PB1 HTS 135 | MEKK2wt confirm inactive | MEKK2mut-MEK5 inactive | MEKK3-MEK5 inh inactive
O=c1c2c3c(sc2nc2n1CCCCC2)C(O)CCC3 (configuration not stated)	none
O=C1CC(/C=C/c2ccncc2)=Nc2ccccc2N1	none
CC(C)=N/N=C(/c1ccc([N+](=O)[O-])cc1)C12CN3CN(CN(C3)C1)C2	MEKK2mut PB1 HTS active, MEKK3 PB1 HTS 148.0 (no result: MEKK2wt PB1 HTS) | MEKK2wt confirm inactive | MEKK2mut-MEK5 inactive | MEKK3-MEK5 inh inactive
O=C(CSCC(=O)N1CCOCC1)Nc1nc(-c2ccccc2)cs1	MEKK3 PB1 HTS 131.0 | MEKK2wt confirm inactive | MEKK2mut-MEK5 inactive | MEKK3-MEK5 inh inactive
O=C(NC(=S)NCC1CCCO1)c1ccc(Cl)cc1Cl (configuration not stated)	MEKK3 PB1 HTS 143 | MEKK2wt confirm inactive | MEKK2mut-MEK5 inactive | MEKK3-MEK5 inh inactive
COC(=O)N/N=C/c1cc(C)n(-c2ccccc2)c1C	MEKK3 PB1 HTS 1.0[inhibitor], MEKK2wt PB1 HTS 1.0[inhibitor] | MEKK2wt confirm inactive | MEKK2mut-MEK5 inactive | MEKK3-MEK5 inh inactive
COC(=O)c1[nH]c2cc(OC)ccc2c1NC(=O)CCN1CCSCC1	MEKK3 PB1 HTS 124 | MEKK2wt confirm inactive | MEKK2mut-MEK5 inactive | MEKK3-MEK5 inh inactive
CC(NC(=O)C(C)N1CCN(Cc2ccccc2)CC1)c1ccccc1 (configuration not stated)	none
COc1ccccc1NS(=O)(=O)c1ccc(C(N)=O)cc1	MEKK3 PB1 HTS 28.0[inhibitor], MEKK2wt PB1 HTS 35.0[inhibitor] | MEKK2wt confirm inactive | MEKK2mut-MEK5 inactive | MEKK3-MEK5 inh inactive
COCCCN(C(=O)c1ccccc1)c1nc(-c2ccc(OC)cc2)cs1	none
O=C(Cc1ccccc1)NCC(=O)Nc1ccccc1Br	none
O=C(CCCCCN1C(=O)c2ccccc2C1=O)Nc1ccc(F)cc1	MEKK3 PB1 HTS 131.0 | MEKK2wt confirm inactive | MEKK2mut-MEK5 inactive | MEKK3-MEK5 inh inactive
C=C1CCN(C(C)C(=O)O)S(=O)(=O)c2ccccc21 (configuration not stated)	none
COc1ccc(OC)c(NC(=O)c2nc3ccccc3s2)c1	MEKK3 PB1 HTS 3.0[inhibitor], MEKK2wt PB1 HTS 3.0[inhibitor] | MEKK2wt confirm inactive | MEKK2mut-MEK5 inactive | MEKK3-MEK5 inh inactive
CC(C)Oc1ccc(CNS(=O)(=O)c2csc(C(N)=O)c2)cc1	none
CCCCCCCCCCOC(=O)Cn1c(COc2ccccc2OC)[n+](C)c2ccccc21	MEKK2mut PB1 HTS 61.0, MEKK2wt PB1 HTS 238.0 | MEKK2wt confirm 251.0 | MEKK2mut-MEK5 141.0 | MEKK3-MEK5 inh inactive
O=C(COC(=O)c1ccccc1SCC(=O)NC1CCS(=O)(=O)C1)NC1CCS(=O)(=O)C1 (configuration not stated)	MEKK3 PB1 HTS 2.0[inhibitor], MEKK2wt PB1 HTS 1.0[inhibitor] | MEKK2wt confirm inactive | MEKK2mut-MEK5 inactive | MEKK3-MEK5 inh inactive
COc1ccc(NC(=O)N2CCCC2C(=O)Nc2ccccc2F)cc1 (configuration not stated)	none
C=CCNc1nc(S(=O)Cc2ccc(C)cc2)nc2c1CCCC2 (configuration not stated)	none
Cc1nn(Cc2ccccc2)c(Cl)c1C(=O)OCC(=O)NC(=O)NC12CC3CC(CC(C3)C1)C2	MEKK3 PB1 HTS 145.0 | MEKK2wt confirm inactive | MEKK2mut-MEK5 inactive | MEKK3-MEK5 inh inactive
COc1ccc(N2CCn3c2nc2c3c(=O)n(CCc3ccccc3)c(=O)n2C)c(OC)c1	none (no result: Arrestin-AP2 inh)
COc1cc(Cl)c(C)cc1NC(=O)CN1CCN(C(=O)C2CC2)CC1	none (no result: MEKK2mut PB1 HTS, MEKK3 PB1 HTS, MEKK2wt PB1 HTS)
O=C1NC(=Nc2ccccc2)/C(=C/c2ccco2)S1	MEKK3 PB1 HTS 132 | MEKK2wt confirm inactive | MEKK2mut-MEK5 inactive | MEKK3-MEK5 inh inactive
Nc1nc(-c2c[nH]c3ccccc23)cs1	MEKK2mut PB1 HTS 69.0, MEKK2wt PB1 HTS -7.0[inhibitor] | MEKK2wt confirm inactive | MEKK2mut-MEK5 inactive | MEKK3-MEK5 inh inactive
COc1ccc(CCC(=O)OCC(=O)NCc2ccccc2)cc1	none (no result: MEKK2mut PB1 HTS, MEKK3 PB1 HTS, MEKK2wt PB1 HTS)
CCOc1ccc2nc(NC(=O)COC)sc2c1	none
c1cc2c(cc1C1CCCCC1)c1c3n2CCCNC3CCC1 (configuration not stated)	MEKK2wt PB1 HTS 165 | MEKK2wt confirm inactive | MEKK2mut-MEK5 inactive | MEKK3-MEK5 inh inactive
CCS(=O)(=O)N1CCC(C(=O)Oc2ccc(Cl)cc2)CC1	none
O=C(O)c1cccc(-n2cccc2/C=C2/NC(=O)N(c3cccc(Cl)c3)C2=O)c1	none
COc1ccc(NC(=O)C(c2cc3c(cc2[N+](=O)[O-])OCO3)N2CCN(C=O)CC2)cc1 (configuration not stated)	MEKK3 PB1 HTS 2.0[inhibitor], MEKK2wt PB1 HTS 3.0[inhibitor] | MEKK2wt confirm inactive | MEKK2mut-MEK5 inactive | MEKK3-MEK5 inh inactive
O=C(CSc1nnc(-c2cccs2)n1Cc1ccccc1)NCc1ccc2c(c1)OCO2	MEKK3 PB1 HTS 76[inhibitor] | MEKK2wt confirm inactive | MEKK2mut-MEK5 inactive | MEKK3-MEK5 inh inactive
CC(C)(c1ccccc1)c1ccc(OCCCN2CCNCC2)cc1	MEKK2wt PB1 HTS 150 | MEKK2wt confirm inactive | MEKK2mut-MEK5 inactive | MEKK3-MEK5 inh inactive
O=C(NCC1CCCO1)C(c1cccnc1)N(C(=O)Cc1cccs1)c1ccccc1 (configuration not stated)	MEKK3 PB1 HTS -1.0[inhibitor], MEKK2wt PB1 HTS -10.0[inhibitor] | MEKK2wt confirm inactive | MEKK2mut-MEK5 inactive | MEKK3-MEK5 inh inactive
O=C(CN1CCN(Cc2ccc3c(c2)OCO3)CC1)N1CCc2[nH]c3ccc(F)cc3c2C1	MEKK2mut PB1 HTS 32 | MEKK2wt confirm inactive | MEKK2mut-MEK5 inactive | MEKK3-MEK5 inh inactive
CCN(CC)c1ccc(-n2c(O)c(C=C3N=c4ccccc4=N3)sc2=S)cc1	MEKK3 PB1 HTS 153 | MEKK2wt confirm inactive | MEKK2mut-MEK5 inactive | MEKK3-MEK5 inh inactive
COc1ccccc1NNC(=O)c1cccnc1Oc1ccccc1	none
Cc1ccc(CN2CC(C(=O)Nc3nnc(SCc4c(Cl)cccc4Cl)s3)CC2=O)cc1 (configuration not stated)	none
CN(C)c1ccc(C(=O)NN2C(=O)c3ccccc3C2=O)cc1	MEKK3 PB1 HTS 132.0 | MEKK2wt confirm inactive | MEKK2mut-MEK5 inactive | MEKK3-MEK5 inh inactive
O=C(OCc1ccc(F)cc1)c1cc2ccccc2cc1O	none
